Bioassay records as filed in PubChem BioAssay.
Sampled rows, rich in hits. Any-hit rate of the full collection: about 4%.
Ecoli rRNA inh: reduced GFP signal of wild-type E. coli, primary screen, bacterial rRNA inhibitor project, GFP/RFP fluorescence, OD600, single point | E. coli WT GFP vs humanized-ribosome RFP mutants, 24 h; hits give low values; DMSO median 0, no signal -100 | GFP signal change (wild-type ribosome), % (concentration not given with the values) | 350,000 compounds, 1.6% hits;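 active = significant combined selectivity score with lowered wild-type GFP, culture density cut under 30%, mutant RFP and density less affected; inactive = any of these conditions unmet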
E-selectin induc: E-selectin induction in HUVECs, primary screen, imaging, HUVEC, immunofluorescence imaging, single point. P16581. normalized: neutral wells 0, TNF-alpha wells 100. activation, % at 7.58 µM. 260,000 compounds, 0.37% hits;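 active = mean E-selectin-positive cell signal at least 10% of the positive control, reached in at least 60% of replicates, without over 20% cell loss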
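material = human umbilical vein endothelial cells (HUVEC), E-selectin induction | quantity = 3,000 cells/well | medium = EGM-2 growth medium on 0.1% gelatin-coated wells | technique = immunofluorescence imaging | read-out basis = % PE-positive cells | control set = TNF-alpha positive control, DMSO neutral control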
C2C12 statin: suppressors of statin myotoxicity in C2C12 myotubes, primary screen, cell-based, single point, plate reader; C2C12 myotubes + simvastatin, ATP luminescence, 48 h; scaled: DMSO 0, geranylgeraniol control 100; rescue of ATP level, % at 7.49 µM; 330,000 compounds, 0.78% hits;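 active = mean ATP rescue above about 67%, or every replicate alone reaching that limit, limit read from the data, passing the limit was not always enough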;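 note: myotubes were challenged with 10 µM simvastatin during compound exposure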
FGF22 binding: binders of human FGF22 protein, primary screen, FGF22 synaptogenesis inhibitor project, biophysical, thermal shift, single point | activity (Tm shift, normalised), % at 9.99 µM | 340,000 compounds, 1.5% hits | AID 651658, 2012 | Fibroblast growth factor 22 (Homo sapiens), Q9HCT0 | recombinant FGF22 thermal shift, SYPRO orange fluorescence; percent of sucrose octasulfate shift, DMSO zero;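 active = mean Tm shift, scaled 0 neutral to 100 positive control, at about 1.3% or above, every replicate too, limit read from the data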
Target sequence (Q9HCT0 whole entry, looked up): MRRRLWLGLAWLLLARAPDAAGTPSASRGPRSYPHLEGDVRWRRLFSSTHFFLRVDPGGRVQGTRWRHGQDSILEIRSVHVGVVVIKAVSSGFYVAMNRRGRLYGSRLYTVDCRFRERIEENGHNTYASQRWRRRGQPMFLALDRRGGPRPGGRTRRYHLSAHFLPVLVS
SIRT5 inh: SIRT5 desuccinylase inhibitors, primary screen, biochemical, fluorescence imaging, single point, set 5; NAD-dependent protein deacylase sirtuin-5, mitochondrial (Homo sapiens), Q9NXA8; Purified SirT5, succinyl-peptide AMC, trypsin-coupled fluorescence; inhibition, % at 15 µM; 330,000 compounds, 1.1% hits; AID 652115, 2013; in the data active = inhibition above about 15%
Target sequence (Q9NXA8 whole entry, looked up): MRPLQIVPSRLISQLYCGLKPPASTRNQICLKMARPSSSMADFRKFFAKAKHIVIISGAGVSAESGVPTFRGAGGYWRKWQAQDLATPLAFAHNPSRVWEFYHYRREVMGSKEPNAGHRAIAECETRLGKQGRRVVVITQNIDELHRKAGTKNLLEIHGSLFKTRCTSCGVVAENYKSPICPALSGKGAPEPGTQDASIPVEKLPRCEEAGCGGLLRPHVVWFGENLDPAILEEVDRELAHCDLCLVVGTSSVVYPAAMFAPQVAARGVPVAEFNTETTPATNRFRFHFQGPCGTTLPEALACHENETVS
FN deposition inh: inhibitors of fibronectin matrix deposition, primary screen, AH1F cells, Alexa488-fibronectin fluorescence, plate reader | AH1F fibroblasts, overnight | inhibition, % at 12.6 µM | 350,000 compounds, 0.086% hits | AID 743247, 2014;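 active = mean inhibition across replicates of 30% or more, regardless of how many single replicates reach that level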;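 note: positive control wells lacked labelled fibronectin entirely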
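Material: AH1F fibroblast monolayer depositing Alexa488-labelled fibronectin into matrix | Input: 10000 AH1F cells/well | Medium: DMEM plus 2% serum, read in PBS | Reagent: Alexa488-fibronectin, 24 nM final in well | Compound dosing: One dose per compound, pinned | Schedule: 1 h adhesion, overnight exposure | Measured by: Fluorescence at 485 nm excitation, 525 nm emission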
The depositor's hits bear a star; / = no result given; ! = repeats disagree.

SMILES | Ecoli rRNA inh | E-selectin induc | C2C12 statin | FGF22 binding | SIRT5 inh | FN deposition inh
CN1C(=O)c2cc(NC(=O)C3CCCCC3)ccc2OC[C@H]2O[C@@H](CC(=O)NCc3ccccc3F)CC[C@H]21 | -7.3 | 0.1 | -62.1 | -0.1 | -1.5 | -8.7
N/C(=N\OC(=O)c1cccs1)c1cccc([N+](=O)[O-])c1 | 13.4 | / | 62.5 | 0.2 | 35.1* | -7.8
CNC[C@H]1Oc2ncccc2C(=O)N(C)C[C@H]1C | 1.8 | / | / | / | / | /
COc1ccc(-c2c[n+](CC(=O)N3c4ccccc4Sc4ccccc43)c3n2CCC3)cc1 | -45.1* | -0.1 | / | 0.1 | -4.5 | 7.2
CC(C)c1ccc(NC(=O)CN2CCN(c3ccccn3)CC2)cc1 | 7.3 | 1.3 | -15.9 | 0.1 | -1.8 | 2.1
Cc1cc(NC(=O)c2ccccc2F)nc2c1c(=O)oc1ccccc12 | 5.6 | / | -34.9 | 43.9* | -6.9 | -1.6
N#C/C(=C(/O)CCl)c1nnc2n1CCCCC2 | 13.2 | 5.7 | / | 0.0 | -1.7 | 2.7
C[C@@H]1CCCCO[C@@H](CN(C)C(=O)NC2CCCCC2)[C@@H](C)CN([C@H](C)CO)C(=O)c2cc(NC(=O)C3CCCCC3)ccc2O1 | 3.4 | 0.6 | -27.1 | -0.6 | -2.3 | /
C/C=C/c1ccc([C@H]2[C@H](CO)N3C(=O)CN(Cc4ccccc4)C[C@@H]23)cc1 | 0.2 | -0.3 | / | / | -2.3 | /
O=C(COC(=O)c1cc(S(=O)(=O)N2CCOCC2)ccc1Cl)NC1CCCCC1 | 1.5 | 0.1 | -3.1 | 42.9* | / | -1.1
CC(C)C(NC(=O)c1ccccc1F)C(=O)NCc1ccccc1 (centres undefined) | 5.7 | / | -1.1 | -0.2 | 0.4 | 3.5
CCN(CC)C(=O)C1=C(C)N(Cc2ccc(C(C)(C)C)cc2)C(=O)C(CC(=O)NC2CCCCC2)C1 (centres undefined) | / | / | -1.5 | 0.1 | 3.3 | -3.9
C[C@@H]1CN([C@@H](C)CO)C(=O)Cc2cc(NS(=O)(=O)c3cccs3)ccc2O[C@H]1CN(C)Cc1ccc(-c2ccccc2)cc1 | -5.2 | -0.1 | -0.4 | -0.3 | 16.6* | 3.4
C[C@H](CO)N1C[C@H](C)[C@H](CN(C)C(=O)c2cnccn2)Oc2ncc(-c3cccc(C#N)c3)cc2C1=O | 5.1 | -0.3 | 5.0 | -0.4 | 5.7 | -12.7
COc1cc([N+](=O)[O-])c(C)cc1NC(=O)c1ccc(OC)c(OC)c1 | 9.6 | 0.4 | -10.8 | 43.2* | / | 0.0
Clc1ccc(-c2csc(N/N=C\c3cccnc3)n2)cc1 | -20.8* | -0.2 | / | 0.2 | -5.4 | 0.5
Clc1ccc(-c2csc(N/N=C/c3ccco3)n2)cc1 | 2.8 | 0.2 | / | -0.2 | / | -4.7
O=C(c1ccccc1F)N(Cc1cccnc1)Cc1cc2cc3c(cc2[nH]c1=O)OCCO3 | 17.7 | 0.3 | -7.8 | 43.0* | -1.3 | 1.8
CN1C(=O)/C(=C/c2ccc(C(=O)Nc3ccc(O)cc3C(=O)O)cc2)SC1=S | -9.7 | / | -6.9 | -0.1 | 28.0* | 9.3
CN(C)/C=N/c1nc2nccc(-c3ccc(F)cc3)n2n1 | 11.5 | 0.1 | / | 42.1 | -18.8 | 3.1
